Compound activity: PubChem, several laboratories
An excerpt weighted towards active compounds, which were near 1.3% of everything screened.
TPT1 inhibitor = C. albicans TPT1 enzyme inhibition; recombinant caTPT1, FP RNA substrate dephosphorylation; inhibition, % at 5 µM; 300,000 compounds, 0.81% hits;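 active = inhibition above the mean of all tested compounds plus 3 SD, set per screening campaign, cut at about 24% in these data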;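 note: plate controls were DMSO alone for no effect and ferristatin control at 100 nM for full effect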
aDG glyco up = increases alpha dystroglycan glycosylation. Pro5-aDG cells, alpha-DG glycosylation AlphaScreen (IIH6); 0% Pro5, 100% B10-LARGE cell signal. activation, % at 10 µM. 360,000 compounds, 0.22% hits. AID 624168;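 active = activation of at least 8% versus controls, or a plate z-score of at least 8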;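 note: Pro5 are CHO cells carrying HIG-tagged alpha-DG that lacks glycosylation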
HNF4A DNA FP = change in binding of human HNF4 alpha to DNA; P41235; HNF4a-FITC DNA binding, fluorescence polarization, 1 h; activity change, % at 10 µM; 360,000 compounds, 0.3% hits; AID 1224865; in the data active = activity change above about 30%, passing the limit was not always enough
XiGFP reactiv = reactivates the inactive X chromosome in mouse fibroblasts; XiGFP mouse fibroblasts, % GFP-positive cells imaging, 3 d; cells co-treated with 5-aza-dC sensitizer; scaled so ellipticine positive control = 100%; activation, % at 7.58 µM; 360,000 compounds, 0.055% hits; AID 743238;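 active = mean normalized replicate activation at least 10% and every replicate at or above 10%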;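 note: 0% = median of on-plate neutral control wells and 100% = ellipticine 6 µM median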
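Schedule: 3 d treatment, 15 min room-temperature fixation; system: 68-5-11 XiGFP fibroblast line; buffer or medium: DMEM plus 5-aza-dC sensitizer; control set: ellipticine 6 µM positive control; compound: one concentration, pinned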
Rpn11 inh = inhibitors of human proteasome Rpn11; 360,000 compounds, 0.59% hits; inhibition, % at 20 µM; AID 588493; O00487; human 26S proteasome, Ub4-pepOG fluorescence polarization; 20S core pre-blocked with epoxomicin;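 active = inhibition at 20 µM, scaled to each plate's controls, above about 33%, limit read from the data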
CSN inh = CSN deneddylation inhibition; Purified CSN, SCF-Nedd8-OG deneddylation, fluorescence polarization; inhibition, % at 12.5 µM; 360,000 compounds, 0.38% hits; Q92905;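 active = pattern-corrected inhibition above about 35%, with an unprinted fluorescence ratio check between 0.5 and 1.5, limit read from the data, passing the limit was not always enough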;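 note: 0% = enzyme with substrate and 100% = substrate without enzyme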
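Assay system: Purified human Csn5 enzyme expressed in HEK293T cells | Amount: Enzyme 0.24 nM | Measured by: Fluorescence polarization readout | Medium: Tris/NaCl/DTT buffer, pH 7.5 | Compound dosing: One concentration, 12.5 µM, 0.25% DMSO | Times: 90 min incubation of compound, enzyme and substrate at room temperature | Control set: no-enzyme wells high, enzyme-with-substrate wells low | Read-out: % inhibition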
TPT1 inh confirm = TPT1 (C. albicans) inhibition, confirmation; AID 2149; inhibition, % at 5 µM; recombinant caTPT1, fluorescence polarization, RNase T1 coupled; shares compounds with TPT1 inhibitor; 2,400 compounds, 74% hits;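 active = inhibition above the primary screen limit, the mean inhibition of all tested compounds plus 3 SD, cut at about 25% in these data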
RNase T1 counter = RNase T1 inhibition in TPT1 counter-screen | RNase T1 cleavage, fluorescence polarization, 1536-well | shares compounds with TPT1 inhibitor | 2,400 compounds, 83% hits | inhibition, % at 5 µM;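 active = inhibition above the solvent-only control well mean plus 3 SD, limit set per screening run, cut at about 23% in these data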;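 note: plate controls were DMSO wells with enzyme for no effect and wells without RNase T1 for full effect; inhibitors block cleavage so intact labeled substrate keeps polarization high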
Target sequence (P00651 whole entry, looked up): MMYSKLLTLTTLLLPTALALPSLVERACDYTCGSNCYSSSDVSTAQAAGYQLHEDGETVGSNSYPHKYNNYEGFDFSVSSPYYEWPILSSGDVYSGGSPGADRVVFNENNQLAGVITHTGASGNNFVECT
Rpn11 inh conf = Rpn11 inhibition confirmation, single concentration | 1,900 compounds, 29% hits | inhibition, % at 20 µM | shares compounds with Rpn11 inh | purified human 26S proteasome, Ub4-pepOG fluorescence polarization; proteasome pretreated with epoxomicin
MMP-2 inh = blocks human MMP-2, flagging nonselective RPN11 hits; shares compounds with Rpn11 inh; inhibition, % at 20 µM; AID 602330; recombinant MMP-2, FRET peptide cleavage fluorescence; 1,900 compounds, 4% hits;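 note: human MMP-2 activated beforehand with APMA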
Target sequence (P08253 whole entry, looked up): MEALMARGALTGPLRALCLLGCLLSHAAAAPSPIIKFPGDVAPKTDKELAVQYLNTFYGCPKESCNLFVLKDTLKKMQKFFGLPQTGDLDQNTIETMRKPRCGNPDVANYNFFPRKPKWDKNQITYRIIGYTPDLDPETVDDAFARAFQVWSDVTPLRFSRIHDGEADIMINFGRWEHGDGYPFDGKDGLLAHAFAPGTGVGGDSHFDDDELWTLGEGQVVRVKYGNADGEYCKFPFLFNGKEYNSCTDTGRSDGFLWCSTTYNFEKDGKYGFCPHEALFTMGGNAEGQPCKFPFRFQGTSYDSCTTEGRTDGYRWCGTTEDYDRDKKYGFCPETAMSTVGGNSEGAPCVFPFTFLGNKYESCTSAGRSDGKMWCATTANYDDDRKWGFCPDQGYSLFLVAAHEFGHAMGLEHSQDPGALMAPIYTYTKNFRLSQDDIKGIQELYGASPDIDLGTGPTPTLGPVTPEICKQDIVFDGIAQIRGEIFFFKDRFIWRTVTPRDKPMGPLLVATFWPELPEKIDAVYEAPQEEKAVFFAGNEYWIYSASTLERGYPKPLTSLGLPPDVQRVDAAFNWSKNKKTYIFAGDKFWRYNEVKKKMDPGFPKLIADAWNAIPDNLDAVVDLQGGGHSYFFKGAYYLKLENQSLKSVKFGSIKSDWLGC
Thrombin FP = blocks bovine thrombin, flagging nonselective RPN11 hits; shares compounds with Rpn11 inh; bovine thrombin cleavage of Ub4-pepOG, fluorescence polarization; inhibition, % at 20 µM; 1,900 compounds, 13% hits;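 active = mean inhibition at least 40% at 20 µM, or signal 3 deviations below plate average, so some actives read negative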;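 note: plate controls were thrombin with DMSO for no effect and buffer wells lacking thrombin for full effect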
HNF4a DNA conf = change in binding of human HNF4 alpha to DNA, retest; HNF4A-FITC DNA binding, fluorescence polarization, 1 h; shares compounds with HNF4A DNA FP; 210 compounds, 99% hits; activity change, % at 12.5 µM; call rule not given here
Numbers without * were called inactive; / = not tested or not shown; + = active, no number. Cut-off read from the data, not from the text of the source, unless noted: active = inhibition above about 40%; inactive = the rest.

SMILES | TPT1 inhibitor | aDG glyco up | HNF4A DNA FP | XiGFP reactiv | Rpn11 inh | CSN inh | TPT1 inh confirm | RNase T1 counter | HNF4a DNA conf | others
O=C(C[C@H]1C=C[C@@H](NC(=O)Nc2ccc3c(c2)OCO3)[C@H](CO)O1)NCc1ccc(Cl)cc1 | / | / | / | 0 | / | / | / | / | /
Clc1ccc(-c2nnc3sc(-c4ccc(Br)o4)nn23)cc1 | -69 | 0 | -96 | / | -164 | -82 | / | / | /
C=CCn1c(SCc2nc3sc4c(c3c(=O)[nH]2)CCCC4)nc2ccccc2c1=O | 27* | 0 | 49* | 0 | / | 19 | 48* | 62* | 65*
CSc1nsc(/C=C/Nc2ccc(C(=O)O)cc2)c1C#N | 31* | 0 | 49* | 0 | 68* | 29 | 43* | 53* | 45* | Rpn11 inh conf=53*;MMP-2 inh=-7;Thrombin FP=42*
Cc1cccc(-c2noc(CNC(=O)c3ccoc3C)n2)c1 | 34* | 1 | 50* | 0 | / | 20 | 65* | 74* | 32*
C[C@@H]1CCCCO[C@H](CN(C)C(=O)Nc2cccc3ccccc23)[C@H](C)CN([C@H](C)CO)C(=O)c2cc(NS(=O)(=O)c3cn(C)cn3)ccc2O1 | / | / | / | -1 | / | / | / | / | /
COc1ccc(S(=O)(=O)Nc2ccc3c(c2)C(=O)N([C@@H](C)CO)C[C@H](C)[C@H](CN(C)Cc2ccc(C(F)(F)F)cc2)OCCCC[C@H](C)O3)cc1 | / | / | / | 0 | / | / | / | / | /
COc1ccc(O)c(C(=O)c2coc(=N)c(C(=O)Nc3ccc(SC(F)F)cc3)c2)c1 | 63* | 0 | 44* | 0 | / | 56* | 75* | 78* | 65*
CCn1c(O)c2ccc(C(=O)N=NC(=O)c3ccccc3)cc2c1O | 2 | 1 | 3 | 0 | -3 | 1 | / | / | /
Cc1noc(C)c1S(=O)(=O)N(C)C[C@H]1Oc2c(NS(=O)(=O)c3ccc(F)cc3)cccc2C(=O)N([C@@H](C)CO)C[C@H]1C | / | / | / | 0 | / | / | / | / | /
CN(C)c1ccc(/C=N/NC(=O)c2nnn(-c3nonc3N)c2COc2ccc(F)cc2)cc1 | -2 | 0 | -5 | 0 | 138* | 5 | / | / | / | Rpn11 inh conf=-15;MMP-2 inh=-38;Thrombin FP=-22
CCN1CCc2c(sc(NC(=O)c3ccc4ccccc4c3)c2C(N)=O)C1 | 65* | 3 | 38* | 38* | / | 31 | 80* | 89* | 65*
Nc1c(C(=O)Nc2ccccc2F)sc2nc(-c3ccco3)ccc12 | 31* | 0 | 20 | / | 44* | 19 | 27* | 38* | / | Rpn11 inh conf=12;MMP-2 inh=-29;Thrombin FP=11
Cc1ccc(-c2nc(NC(=O)CSc3cc(C)c4ccccc4n3)ns2)cc1 | -4 | 0 | 162* | 0 | + | 175* | / | / | 94* | Rpn11 inh conf=-1;MMP-2 inh=-6;Thrombin FP=27
N#Cc1c(Nc2cccc(F)c2)sc2c(O)cc(=O)[nH]c12 | 51* | 0 | 44* | 0 | / | 34 | 29* | 40* | 52*
CCNc1nc(Cl)nc(NCc2ccccc2)n1 | -1 | 0 | -4 | / | 68* | 0 | / | / | / | Rpn11 inh conf=-22;MMP-2 inh=-30;Thrombin FP=-22
C[C@@H]1CN([C@@H](C)CO)C(=O)c2cc(N(C)C)ccc2O[C@@H](C)CCCCO[C@H]1CN(C)C(=O)c1ccncc1 | / | / | / | 0 | / | / | / | / | /
COc1cc(/C=C2\SC(=S)N(CCC(=O)Nc3ccc(O)cc3)C2=O)cc(OC)c1OC | 0 | 0 | 2 | 0 | -8 | -2 | / | / | /
CCc1nnc(NC(=O)c2sc3nc4cc(C)ccc4cc3c2N)s1 | 27* | 0 | 32 | / | 71* | 4 | 28* | 41* | / | Rpn11 inh conf=26;MMP-2 inh=-9;Thrombin FP=-70
O=C(Nc1cccc(S(=O)(=O)Nc2ccc(Cl)cc2)c1)c1ccc(Cl)nc1 | -3 | 5 | 0 | 0 | 1 | 6 | / | / | /
COC(=O)c1c(N)sc2c1CCN(c1ncc(C(F)(F)F)cc1Cl)C2 | 11 | 0 | -3 | / | 7 | 9 | / | / | /
CCCNC(=O)Nc1ccc2c(c1)OC[C@H](C)N(CC1CCCC1)C[C@H](C)[C@H](OC)CN(C)C2=O | / | / | / | 0 | / | / | / | / | /
COCC(C)n1c(C)cc(C(=O)COC(=O)c2c(NC(C)=O)sc(C)c2C)c1C (stereo unspecified) | -3 | 0 | 37* | / | 49* | 26 | / | / | 51* | Rpn11 inh conf=-11;MMP-2 inh=-184;Thrombin FP=-23
N#C/C(=C\c1ccc(-c2ccccc2C(=O)O)o1)c1nc2ccccc2[nH]1 | 95* | 0 | 44* | 0 | / | 24 | 117* | 121* | 91*
CCc1cccc(CC)c1NC(=O)NC1CCCCC1 | -2 | 0 | 1 | 0 | -2 | -4 | / | / | /
SMILES | TPT1 inhibitor | aDG glyco up | HNF4A DNA FP | XiGFP reactiv | Rpn11 inh | CSN inh | TPT1 inh confirm | RNase T1 counter | HNF4a DNA conf | others
COc1ccc(C2NN=C(c3c[nH]c4ccccc34)C2O)cc1 (stereo unspecified) | 73* | -1 | 57* | 0 | 94* | 26 | 65* | 78* | 89*
CC(/C=C1\SC(=S)N(CCC(=O)Nc2cccc(C(=O)O)c2)C1=O)=C\c1ccccc1 | 25* | 0 | 7 | 0 | 40* | 16 | 43* | 56* | / | Rpn11 inh conf=122*;MMP-2 inh=-6;Thrombin FP=28
CC(=O)N1CC2(C1)[C@H](c1ccc(-c3ccc(C#N)cc3)cc1)[C@H](CO)N2CCC(F)(F)F | / | / | / | 0 | / | / | / | / | /
COc1ccc(/C=C2\Oc3cc(OCC(=O)N4CCC(C(=O)O)CC4)ccc3C2=O)c(OC)c1OC | 2 | 0 | 4 | / | 0 | -2 | / | / | /
CC(=O)Nc1cccc2c1O[C@H](CN(C)C(=O)OC(C)(C)C)[C@@H](C)CN(C)C2=O | / | / | / | 0 | / | / | / | / | /
CCOc1ccc2cc(/C=C/C(=O)c3ccco3)c(Cl)nc2c1 | 37* | 0 | 34* | / | / | 33 | 57* | 68* | 36*
COc1ccc(C2C(C#N)=C3NC(=O)c4c(sc5c4CCCCC5)N3C3=C2C(=O)CC(C)(C)C3)cc1 (stereo unspecified) | 23 | 0 | 11 | / | 36 | 18 | / | / | /
COc1ccc(N2C(=O)CSC2c2ccc3c(c2)OCO3)cc1 (stereo unspecified) | 0 | 0 | 1 | / | 1 | -2 | / | / | /
